CRFR2-BP antag = CRF-BP/CRF-R2 complex antagonism. HEK293 CRF-R2/CRF-BP, CRF-induced calcium fluorescence. inhibition, % at 11.8 µM. 350,000 tested, 0.59% active. AID 588475;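 active = inhibition of the ligand-induced calcium signal above about 50% at the single tested concentration, limit read from the data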
DDE Tn7 FP inh = DD(E)-Tn7 binding inhibition, primary FP screen; FP displacement of FITC-Tn7 peptide from fibrin DD(E); 0% = median of compound wells per plate; inhibition, % at 8.3 µM; 370,000 tested, 0.13% active;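 active = inhibition above the mean of compounds falling within the control limits plus 3 SD of them, cut at about 14% in these data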;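 note: 0% = plate median of compound wells and 100% = 10 µM Aha-Tn7 peptide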
Target sequence (P02675 whole entry, looked up): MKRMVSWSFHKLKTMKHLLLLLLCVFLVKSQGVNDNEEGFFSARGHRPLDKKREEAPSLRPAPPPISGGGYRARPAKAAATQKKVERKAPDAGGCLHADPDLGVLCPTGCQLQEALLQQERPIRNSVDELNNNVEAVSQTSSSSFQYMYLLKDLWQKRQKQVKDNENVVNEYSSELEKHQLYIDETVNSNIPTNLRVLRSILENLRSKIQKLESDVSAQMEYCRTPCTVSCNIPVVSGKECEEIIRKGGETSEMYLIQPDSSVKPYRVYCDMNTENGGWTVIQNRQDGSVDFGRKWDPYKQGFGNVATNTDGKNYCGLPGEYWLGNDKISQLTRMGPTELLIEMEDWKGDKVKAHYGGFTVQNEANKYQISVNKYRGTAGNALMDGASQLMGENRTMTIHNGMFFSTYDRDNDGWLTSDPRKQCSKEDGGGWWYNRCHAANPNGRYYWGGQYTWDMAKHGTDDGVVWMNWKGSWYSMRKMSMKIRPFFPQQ
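Assay system: human fibrin DD(E). Input: DD(E) 2 µM final. Medium: Tris buffer with calcium and detergent, pH 7.8. Compound dosing: single point at 8.3 µM. Timing: 10 min plus 3 h, room temperature. Technique: fluorescence polarization of the labelled Tn7 tracer. Read-out: percent inhibition. Replicates: singlicate testing.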
Tn6 DDE FP = disrupts Tn6 cyclic peptide binding to fibrin D-Dimer-E complex. Fibrin DD(E) TRITC-Tn6 fluorescence polarization displacement. inhibition, % at 8.3 µM. 370,000 tested, 0.21% active. AID 720509;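 active = inhibition above a per-campaign cutoff: mean of compounds within control limits plus 3 SD, cut at about 15% in these data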;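 note: 0% = median of all compound wells on the plate and 100% = blocking peptide control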
cardiac RTF act = cardiac RTF calcium sensitization | P19429+P45379 | IANBD-labeled TnC RTF fluorescence at EC20 calcium; 0% EC20 calcium, 100% full calcium | activation, % at 7.2 µM | 340,000 tested, 0.24% active | AID 493008;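 active = activation above the mean over all tested compounds plus 3 SD, cut at about 30% in these data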;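 note: rise in fluorescence read as greater calcium sensitivity of cardiac thin filaments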
RTF Ca sens inh = cardiac RTF calcium desensitization; P19429+P45379; IANBD-labeled cardiac RTF, Ca2+ fluorescence; inhibition, % at 7.15 µM; 340,000 tested, 0.12% active;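 active = inhibition above the mean inhibition of all tested compounds plus 3 SD, cut at about 17% in these data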;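 note: assay run at fixed EC70 calcium of 1.6 mM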
CRFBP-R2 agonist = agonists of human CRF-binding protein/CRF-R2 receptor complex; 350,000 tested, 0.46% active; HEK293 CRF-R2/CRF-BP, calcium dye fluorescence (FLIPR); percent of saturating CRF peptide response; activation, % at 13.2 µM; AID 588473;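 active = activation of at least 50%, plus an integration ratio under a set limit after plate pattern correction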;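 note: plate controls were neutral control wells without compound for no effect and CRF at EC100 for full effect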
* = called active by the depositor; / = no result given. Shown are actives, neighbours in structure and some others; about 1.4% of the full set was active somewhere.

SMILES	CRFR2-BP antag	DDE Tn7 FP inh	Tn6 DDE FP	cardiac RTF act	RTF Ca sens inh	CRFBP-R2 agonist
Cc1nc2c(c(=O)c3ccccc3n2C)c(=O)n1-c1ccccc1	23	4	5	6	1	-2
CCOc1cc(/C=N\NC(=O)C2C(=O)NCC2c2ccccc2)ccc1OC (stereo not given)	-74	-11	-10	-7	2	56*
COc1ccc(OC)c(/C=C2\N=C(c3ccccc3)OC2=O)c1	-84	7	-6	17	-8	104*
COc1cccc2cc(-c3nnc(-c4ccccc4)o3)c(=O)oc12	90*	-4	-6	-1	-3	-2
CN1C(=CC=C2C=C(I)C(=O)C(I)=C2)C(C)(C)c2ccccc21	5	-2	-28	92*	-33	16
CC(=O)N1CCN(S(=O)(=O)c2ccc3c(c2)oc(=O)n3C)CC1	/	4	6	/	/	/
CCc1cc2c(=O)c(-c3nc4ccccc4[nH]3)coc2c(CN2CCCCC2)c1O	-4	-4	0	-2	-2	-1
O=C(CN1C(=O)c2cccnc2Oc2ccc(Cl)cc21)N1CCCCCC1	-6	-2	2	0	-6	-1
Nc1[nH]c(C(=O)c2ccccc2)c(-c2ccc(Cl)cc2)c1C(=O)NCc1ccccc1	/	4	-2	/	/	/
O=C(CSc1nc2ccccc2[nH]1)NN=Cc1c(F)cccc1Cl	/	-3	10	/	/	/
CCN(CC)C(=O)C1=C(C)N(Cc2ccccc2)C(=O)C(CC(=O)NCCCCc2ccccc2)C1 (stereo not given)	1	2	-1	/	/	-1
O=C1CCCCC1CCS(=O)(=O)NCc1ccccc1 (stereo not given)	/	3	11	/	/	/
CC(=O)c1c2c3c(cccc3n(C)c1=O)C(=O)c1ccccc1-2	-4	/	/	/	/	9
O=C(Cn1nc(C(=O)O)c2ccccc2c1=O)Nc1cc(Cl)ccc1-n1cncn1	2	5	4	4	-16	0
Cc1ccc(S(=O)(=O)/N=C(/Nc2ccc([N+](=O)[O-])cc2[N+](=O)[O-])c2ccccc2)cc1	67*	5	5	-5	-9	1
CCOCCCNC(=O)N1CCOCC1	-1	1	4	-1	7	1
COc1ccc(OC)c(NC(=O)C(=O)NNC(=O)C23CC4CC(CC(C4)C2)C3)c1	21	-2	12	/	/	55*
Cc1ccc(C2(C)CC(C)(C)N(C(=O)CSc3nnc(C)s3)c3ccccc32)cc1 (stereo not given)	115*	-7	-10	-9	-5	-2
CCN1C(=O)/C(=C/C=C2\C=CN(CC)c3ccccc32)SC1=S	53*	-2	-2	4	-4	0
CCOC(=O)C1=CCN(S(=O)(=O)c2ccccc2C)C1c1cccc(C)c1 (stereo not given)	/	3	-5	/	/	/
CCCCCCc1cc2cc(C(=O)Nc3ccccc3OC)c(=O)oc2cc1O	-1	-12	-4	-4	4	102*
COc1ccc(N=Cc2c(OC)ccc3ccccc23)cc1	-2	-6	1	6	-10	-1
Cc1ccc(CNC2CCC23CCC(c2ccccc2)CC3)o1 (stereo not given)	/	-9	2	/	/	/
Cc1nnc(SCC(=O)c2cc(C)n(-c3ccc4c(c3)OCO4)c2C)s1	-39	-1	-5	-8	-2	63*
COc1ccc(C(=O)NNC(=S)NC(=O)c2ccc(F)cc2)cc1Br	-4	-2	-1	/	/	77*
COc1ccccc1/C=C/C=C1\Oc2c(ccc(O)c2CN(C)C)C1=O	-33	-10	-8	107*	-147	41
COCCNc1nc(Oc2ccc(C(N)=O)cc2)c2sccc2n1	/	9	-2	/	/	/

Bioassay records from PubChem.
